Hits are enriched below; roughly 4.4% of the tested compounds scored in any of these assays.
EBI2 block – antagonists of human EBI2 receptor. P32249. EBI2 beta-arrestin recruitment, luminescence, 7a,25-OHC stimulated. inhibition, % at 5 µM. hit rate 0.81% among 360,000; in the data active means inhibition above about 38%;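 further: enzyme fragment complementation signal reports receptor beta-arrestin coupling in cells; 0% = agonist plus DMSO wells and 100% = wells without agonist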
Target sequence (P32249 whole entry, looked up, the tested form may be a part): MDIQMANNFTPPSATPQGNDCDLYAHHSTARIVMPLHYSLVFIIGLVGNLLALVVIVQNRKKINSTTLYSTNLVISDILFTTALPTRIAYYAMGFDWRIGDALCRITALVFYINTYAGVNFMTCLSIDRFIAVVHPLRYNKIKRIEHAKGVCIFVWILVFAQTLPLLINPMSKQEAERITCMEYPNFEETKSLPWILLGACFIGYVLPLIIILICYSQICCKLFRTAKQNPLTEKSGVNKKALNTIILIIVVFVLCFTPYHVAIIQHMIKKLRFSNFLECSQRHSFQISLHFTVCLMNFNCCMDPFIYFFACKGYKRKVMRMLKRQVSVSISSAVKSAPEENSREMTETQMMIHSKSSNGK
SENP1 FRET inh – SENP1 (human) catalytic domain inhibition; recombinant SENP1 catalytic domain, CyPet-SUMO1-YPet FRET cleavage; inhibition, % at 10 µM; hit rate 0.21% among 360,000; AID 624204;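 active means inhibition at least 30% at 10 µM, raw YFP signal under a set limit, fluorescence ratio 0.5 to 1.5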;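 further: 0% = enzyme with DMSO and 100% = no enzyme wells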
Target sequence (Q9P0U3 419-644 limits assumed): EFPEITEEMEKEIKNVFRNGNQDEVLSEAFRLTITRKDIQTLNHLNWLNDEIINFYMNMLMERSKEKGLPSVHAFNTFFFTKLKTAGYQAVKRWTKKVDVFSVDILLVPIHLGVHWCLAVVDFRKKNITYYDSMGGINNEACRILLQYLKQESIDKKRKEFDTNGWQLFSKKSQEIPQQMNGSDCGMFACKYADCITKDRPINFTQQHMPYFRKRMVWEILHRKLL
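System: Recombinant human SENP1 catalytic domain, His6-tagged | Incubation: Enzyme reaction for 50 min at room temperature, dark | Medium: Tris pH 8 with BME, BSA, NP40 and catalase | Also added: 25 nM SUMO1 FRET substrate | Compound: 10 µM single point, 0.5% DMSO | Measured by: FRET fluorescence in CFP and YFP emission channels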
NR3A LBD binder – modulates the human NR3A ligand-binding domain | NR3A LBD differential scanning fluorimetry, Tm shift; 0% = protein alone, 100% = glycine-bound protein | hit rate 2.5% among 340,000 | AID 1259313 | Tm shift relative to glycine control, % at 25 µM;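 active means melting temperature shift of at least 10% of the positive control shift, at one fixed dose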
MPTP block – permeability transition pore inhibition | isolated mouse mitochondria, Ca2+ swelling absorbance, 30 min | inhibition, % at 10 µM | hit rate 1.4% among 360,000;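 active means inhibition of 50% or more, scaled per plate between neutral and stimulator controls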;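 further: 0% = DMSO wells given calcium and 100% = 1 mM EGTA wells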
The depositor's hits bear a star; nt = no result shown.

SMILES	EBI2 block	SENP1 FRET inh	NR3A LBD binder	MPTP block
Cc1ccc(-c2c(C(=O)NCc3ccc(F)cc3)oc(=O)c3ccccc23)cc1	-1	1	14*	3
CC(C)CC(=O)N/C(N)=N/c1nc2ccccc2o1	19	2	0	0
COC(=O)/C=C1/SC(=NC(=O)c2ccc(F)cc2)NC1=O	-10	1	1	3
CN1CCc2c(sc(NC(=O)CS(=O)(=O)c3ccccc3)c2C(N)=O)C1	-3	-147	18*	0
COc1ccc(CN2CCC[C@]3(N[C@H](c4ccc(C)cc4)[C@@H]4C(=O)N(C)C(=O)[C@@H]43)C2=O)cc1	-3	0	nt	0
O=C(O)C(Cc1ccccc1)N1C(=O)c2c(Cl)c(Cl)c(Cl)c(Cl)c2C1=O (stereo unspecified)	-3	1	11*	8
C=CCn1c(C)cc(C(=O)COc2nncc3ccccc23)c1C	-5	3	16*	3
CN(C)S(=O)(=O)c1ccc(C(=O)Nc2ccc3c(c2)CCC3)cc1	56*	2	-1	1
O=c1c2cc(-c3ccccc3)sc2ncn1/N=C/c1ccco1	-1	-1	-2	13
CCN(CC)CCCNc1nnc(C)c(=O)[nH]1	0	3	11*	1
CN(C)c1ccc(/C=N/N2C(=S)SC(C)(C)C2N(O)C(=O)Nc2ccc([N+](=O)[O-])cc2)cc1 (stereo unspecified)	2	-19	11*	15
CCn1c(=O)n(CC(=O)NCc2ccco2)c(=O)c2ccccc21	-1	0	11*	14
Cc1nc2ccc(NC(=O)c3cnc(Cl)c(Cl)c3)cc2s1	-2	-6	-3	2
COc1ccccc1N(CC(=O)N1CCOCC1)S(C)(=O)=O	-6	2	0	0
O=C1c2ccccc2NC(c2ccc(-c3cccs3)o2)N1O (stereo unspecified)	3	-46	-2	0
CC(C)c1ccc(NC(=O)c2cc(S(=O)(=O)NCC3COc4ccccc4O3)ccc2F)cc1 (stereo unspecified)	-11	2	19*	28
O=C(N/N=C/C(Cl)=C\c1ccccc1)c1cccs1	3	5	13*	5
O=C(Nc1nc2ccc(F)cc2s1)c1ccc(N2CCCC2=O)cc1	1	-1	11*	-1
Cc1ccc(NC(=S)N(C)C(c2ccccc2)c2ccccc2)cc1C	10	11	0	1
CCn1cc(S(=O)(=O)N2CCCC2)cn1	-6	2	1	1
O=C(Nc1ccc(-c2noc(-c3ccccc3F)n2)cc1)c1cccs1	-9	0	29*	10
COc1ccccc1NC(=O)Nc1nc(CC(=O)Nc2cc(F)ccc2F)cs1	-3	-35	21*	0
Nc1nc2c(-c3ccc(Br)cc3)nnn2c2ccccc12	4	-22	37*	5
CC1CC=CCC1(CO)CO (stereo unspecified)	14	1	0	1
CN(C)/N=C/c1ccc(OS(=O)(=O)c2ccccc2)cc1	-7	2	-2	0
SMILES	EBI2 block	SENP1 FRET inh	NR3A LBD binder	MPTP block
Cc1ccc2c(c1)S/C(=C\c1cccc[n+]1C)N2CCO	-19	-26	2	0
O=C(CCS(=O)(=O)c1ccccc1)Nc1ccc(-c2nc3ccccc3s2)cc1	6	-4	4	14
O=c1c2ccccc2c(-c2ccc(O)cc2)nn1-c1cccc(C(F)(F)F)c1	-46	4	25*	23
O=C(Nc1cccc(C(F)(F)F)c1)c1ccccc1NC(=O)C1CCCCC1	1	0	10*	39
Cc1ccc(OCC(=O)N/N=C2/SCC(=O)N2Cc2ccco2)cc1	-3	-1	-2	-2
CNC(=S)N1N=C(c2ccc(C)cc2)CC1c1ccc(N(C)C)cc1 (stereo unspecified)	87*	-23	-1	0
N#Cc1cccc(NC(=O)c2ccc(S(=O)(=O)N3CCOCC3)cc2)c1	-4	3	16*	-2
N#Cc1cc2c(nc1SCc1ccc(Cl)nc1)CCCCC2	6	-1	-2	0
CC(C)(CNC(=O)c1ccc(S(=O)(=O)N2CCCC2)cc1)N1CCOCC1	-4	0	-4	1
CCCCCc1cc(=O)c2ccccc2o1	-8	1	53*	0
COc1ccc(-c2ccc(C(=O)NC3CCCCC3)c3occc23)c(C)c1	15	0	nt	-2
CCOC(=O)Cn1nc(C)n(-c2ccc(Br)cc2)c1=O	-5	0	-2	0
COc1ccccc1NC(=O)Nc1nc(CC(=O)Nc2ccc(N(C)C)cc2)cs1	-1	3	24*	1
Cc1nn(C)c(Cl)c1S(=O)(=O)N1CCC(CO)(CCc2ccccc2)CC1	1	0	-1	-1
NC(=O)[C@H]1CC2(CC(c3cccc(NC(=O)COc4ccc(Cl)cc4)c3)=NO2)CN1C(=O)C(c1ccccc1)c1ccccc1 (stereo partly specified)	0	1	11*	-3
COc1cccc2c1C(=O)c1c(O)c3c(c(O)c1C2=O)C[C@@](O)(C(=O)CO)C[C@@H]3O[C@H]1C[C@H](N)[C@H](O)[C@H](C)O1	-2	97*	0	6
COc1cc(C(=O)C(=O)N2CCC(Cc3ccccc3)CC2)cc2ccccc12	-1	0	nt	-1
CCC(=O)Nc1ccccc1C(=O)NC1CCCCC1	-11	1	-1	0
COc1ccc(NC(=O)c2ccc(C)cc2Cl)c([N+](=O)[O-])c1	0	4	11*	-2
COc1ccc2nc(NC(=S)N(C)C)sc2c1	-1	2	24*	1
Cc1ccc(-c2cc(-c3ccc(C)cc3O)[nH]n2)cc1	16	2	3	3
CC(C)N(Cc1nccn1C)C(=O)c1cc(COc2ccc3ncccc3c2)on1	-12	1	2	26
COc1ccccc1NS(=O)(=O)c1cc(NC(=O)Nc2ccccc2)ccc1N1CCCCC1	9	0	20*	30
O=C(Nc1ccsn1)c1ccc(Cl)cc1Cl	-15	0	10*	-1
COc1cc2c(cc1NC(=O)c1ccc3c(c1)OCO3)oc1ccccc12	4	0	26*	2
SMILES	EBI2 block	SENP1 FRET inh	NR3A LBD binder	MPTP block
O=C(Nc1ccc2ccccc2c1)c1cccnc1	0	-1	-5	-1
O=C(CN(CCc1ccccc1)S(=O)(=O)c1ccc(Cl)cc1)N/N=C/c1ccc2c(c1)OCO2	13	0	13*	7
COc1cc2c(cc1NC(=O)c1cncc(Br)c1)oc1ccccc12	-3	0	24*	0
Cc1nn(C)cc1C(=O)Nc1cc(Oc2ccc(Cl)cc2)cc([N+](=O)[O-])c1	9	1	17*	4
CCOC(=O)C1CCN(S(=O)(=O)c2cc(C(=O)N3CCCCC3)ccc2OC)CC1	-15	0	1	0
COc1cc(NC(=O)CSc2nc3[nH]ncc3c(=O)n2-c2ccc(Cl)cc2)cc(OC)c1	-28	0	13*	1
Cc1ccc(S(=O)(=O)N2CCN(CC(=O)N/N=C\c3ccc(O)c(O)c3)CC2)cc1	-5	-1	0	10

Screens (PubChem BioAssay)
